Results reported in ChEMBL document CHEMBL1157673, “Synthesis and in vitro evaluation of fluorinated diphenyloxide derivatives and sulfur analogs as serotonin transporter ligands” (Bioorg Med Chem, 2010).

How the values were obtained:
[1] = target: Sodium-dependent serotonin transporter (Homo sapiens, UniProt P31645); experiment: Displacement of [3H]citalopram from human cloned SERT expressed in HEK293 cells; format: cell-based
Procedure, shortened: (§1)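 Each compound was first tested at 100 nM against tritiated radioligand binding. A Ki was determined only where that concentration inhibited at least 50% of specific binding (IC50 <100 nM).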

[2] = target: Sodium-dependent noradrenaline transporter (Homo sapiens, UniProt P23975); experiment: Displacement of [3H]nisoxetine from human cloned NET expressed in HEK293 cells; format: cell-based; procedure, shortened: as §1
Sodium-dependent noradrenaline transporter, sequence (P23975 whole entry): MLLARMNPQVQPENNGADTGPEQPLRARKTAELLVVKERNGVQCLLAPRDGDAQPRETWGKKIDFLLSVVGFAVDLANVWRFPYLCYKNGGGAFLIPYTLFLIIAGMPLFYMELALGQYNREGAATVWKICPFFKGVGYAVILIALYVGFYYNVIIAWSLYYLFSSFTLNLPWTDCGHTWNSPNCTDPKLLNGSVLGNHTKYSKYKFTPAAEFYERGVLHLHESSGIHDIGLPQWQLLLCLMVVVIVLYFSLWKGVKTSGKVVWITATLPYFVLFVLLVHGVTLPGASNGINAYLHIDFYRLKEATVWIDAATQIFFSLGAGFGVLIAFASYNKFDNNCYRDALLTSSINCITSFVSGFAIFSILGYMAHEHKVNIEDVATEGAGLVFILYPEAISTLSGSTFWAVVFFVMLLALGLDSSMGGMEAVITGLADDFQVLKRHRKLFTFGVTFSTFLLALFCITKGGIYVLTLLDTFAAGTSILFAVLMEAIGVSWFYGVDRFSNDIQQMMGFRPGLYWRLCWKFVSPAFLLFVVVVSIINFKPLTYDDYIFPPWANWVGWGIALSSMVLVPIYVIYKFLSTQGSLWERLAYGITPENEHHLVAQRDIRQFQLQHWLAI

[3] = target: T1, Sodium-dependent dopamine transporter (Homo sapiens, UniProt Q01959); experiment: Displacement of [3H]GBR12935 from human cloned DAT expressed in HEK293 cells
T1 sequence (Q01959 whole entry): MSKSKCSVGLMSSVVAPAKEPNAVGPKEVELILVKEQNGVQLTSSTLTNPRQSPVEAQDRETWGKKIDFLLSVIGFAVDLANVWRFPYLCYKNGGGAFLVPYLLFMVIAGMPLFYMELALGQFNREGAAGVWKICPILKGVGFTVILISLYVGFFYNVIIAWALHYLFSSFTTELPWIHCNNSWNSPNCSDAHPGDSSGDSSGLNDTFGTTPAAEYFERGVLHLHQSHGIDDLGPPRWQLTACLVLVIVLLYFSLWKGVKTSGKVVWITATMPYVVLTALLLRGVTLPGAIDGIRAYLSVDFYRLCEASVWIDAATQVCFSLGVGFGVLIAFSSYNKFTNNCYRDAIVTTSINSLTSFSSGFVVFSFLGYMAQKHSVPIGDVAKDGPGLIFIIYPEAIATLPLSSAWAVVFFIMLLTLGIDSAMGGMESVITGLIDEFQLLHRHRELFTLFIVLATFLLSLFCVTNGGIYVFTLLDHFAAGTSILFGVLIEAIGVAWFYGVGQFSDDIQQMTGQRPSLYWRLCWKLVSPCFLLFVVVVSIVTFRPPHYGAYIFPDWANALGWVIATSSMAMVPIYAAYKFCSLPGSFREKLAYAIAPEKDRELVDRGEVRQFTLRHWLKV

[4] = target: T1, Sodium-dependent dopamine transporter; experiment: Displacement of [3H]WIN-35428 from human cloned DAT expressed in HEK293 cells; format: cell-based; conditions: in the assay text read “[3H]GBR12935” for “[3H]WIN-35428”; procedure, shortened: as §1

Sodium-dependent serotonin transporter, sequence (P31645 whole entry): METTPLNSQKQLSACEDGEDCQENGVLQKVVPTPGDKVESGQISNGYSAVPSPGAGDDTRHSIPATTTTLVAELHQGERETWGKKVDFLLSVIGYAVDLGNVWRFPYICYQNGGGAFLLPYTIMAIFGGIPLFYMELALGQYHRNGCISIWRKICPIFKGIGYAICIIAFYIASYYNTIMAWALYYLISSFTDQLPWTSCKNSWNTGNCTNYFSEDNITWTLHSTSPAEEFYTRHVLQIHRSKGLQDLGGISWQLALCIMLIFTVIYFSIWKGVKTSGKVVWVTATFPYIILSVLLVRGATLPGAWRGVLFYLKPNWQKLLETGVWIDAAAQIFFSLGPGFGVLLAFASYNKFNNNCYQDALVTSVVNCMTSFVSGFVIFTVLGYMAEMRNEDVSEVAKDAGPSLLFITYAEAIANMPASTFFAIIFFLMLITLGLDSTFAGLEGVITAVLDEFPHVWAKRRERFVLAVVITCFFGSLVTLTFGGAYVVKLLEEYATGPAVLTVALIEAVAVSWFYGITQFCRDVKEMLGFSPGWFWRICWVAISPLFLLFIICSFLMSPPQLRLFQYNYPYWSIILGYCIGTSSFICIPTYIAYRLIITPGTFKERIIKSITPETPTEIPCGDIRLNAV

SMILES	Ki [1] [nM]	Ki [2] [nM]	Ki [3] [nM]	Ki [4] [nM]
CN(C)Cc1ccccc1Oc1ccc(I)cc1N	0.171			
Cc1ccc(Oc2ccc(F)cc2CN(C)C)c(N)c1	8	1240	503	
Cc1ccc(Oc2cc(OCCF)ccc2CN(C)C)c(N)c1	519	8850		726
Cc1ccc(Oc2cc(OCCCF)ccc2CN(C)C)c(N)c1	445	> 500		> 1000
Cc1ccc(Oc2ccc(OCCCF)cc2CN(C)C)c(N)c1	7	632		6980
Cc1ccc(Oc2ccc(OCCCCF)cc2CN(C)C)c(N)c1	12	406	3600	
Cc1ccc(Oc2ccc(OCCF)cc2CN(C)C)c(N)c1	401	667		4190
Cc1ccc(Sc2cc(F)ccc2CN(C)C)c(N)c1	13	1200		1220
Cc1ccc(Oc2cc(F)ccc2CN(C)C)c(N)c1	7	503		960
